# Reference: ChEMBL document CHEMBL1781927, “Highly selective c-Jun N-terminal kinase (JNK) 3 inhibitors with in vitro CNS-like pharmacokinetic properties II. Central core replacement” (Bioorg Med Chem Lett, 2011)
# Experiments:
# [1] = Oxidative metabolic stability in mouse liver microsomes assessed as compound remaining after 30 mins; assay type: ADME, Microsome; details: read-out: Stability
# In short: (§1)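 Liver microsomes, mouse or human, were incubated with the compound for 30 min under oxidative conditions. The read-out is the percent of parent compound remaining.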
# [2] = Oxidative metabolic stability in human liver microsomes assessed as compound remaining after 30 mins; assay type: ADME, Microsome; details: read-out: Stability; in short: as §1
# [3] = molecular target: Mitogen-activated protein kinase 9 (Homo sapiens, UniProt P45984); assay: Inhibition of JNK2 by TR-FRET assay
# In short: (§2)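 IC50s were determined at a single fixed ATP concentration, and each value is the mean of at least three independent experiments.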
# [4] = molecular target: Mitogen-activated protein kinase 8 (Homo sapiens, UniProt P45983); assay: Inhibition of JNK1 by TR-FRET assay; in short: as §2
# [5] = molecular target: Mitogen-activated protein kinase 10 (Homo sapiens, UniProt P53779); assay: Inhibition of JNK3 by TR-FRET assay; in short: as §2
# [6] = Solubility of the compound; assay type: physicochemical
# [7] = Metabolic stability in mouse liver microsomes assessed as compound remaining after 60 mins in presence of UDPGA; assay type: ADME, Microsome; details: read-out: Stability
# [8] = Apparent permeability from apical to basolateral side in MDCK2 cells at 5 uM after 120 mins; assay type: ADME, cell-based, Canis lupus familiaris, MDCK-II; details: dog, MDCK
# [9] = Metabolic stability in human liver microsomes assessed as compound remaining after 60 mins in presence of UDPGA; assay type: ADME, Microsome; details: read-out: Stability
# Sequence of Mitogen-activated protein kinase 9 (P45984 whole entry): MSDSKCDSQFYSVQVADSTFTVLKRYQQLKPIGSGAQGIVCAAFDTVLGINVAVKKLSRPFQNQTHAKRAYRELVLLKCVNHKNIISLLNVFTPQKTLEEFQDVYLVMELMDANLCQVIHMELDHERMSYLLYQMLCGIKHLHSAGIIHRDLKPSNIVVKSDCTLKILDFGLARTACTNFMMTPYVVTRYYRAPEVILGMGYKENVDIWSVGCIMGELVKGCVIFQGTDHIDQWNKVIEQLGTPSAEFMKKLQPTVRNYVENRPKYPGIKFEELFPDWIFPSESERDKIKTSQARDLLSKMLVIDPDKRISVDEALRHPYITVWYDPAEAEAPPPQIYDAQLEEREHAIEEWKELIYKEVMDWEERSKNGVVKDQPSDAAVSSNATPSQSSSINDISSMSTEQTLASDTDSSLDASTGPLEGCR
# Sequence of Mitogen-activated protein kinase 8 (P45983 whole entry): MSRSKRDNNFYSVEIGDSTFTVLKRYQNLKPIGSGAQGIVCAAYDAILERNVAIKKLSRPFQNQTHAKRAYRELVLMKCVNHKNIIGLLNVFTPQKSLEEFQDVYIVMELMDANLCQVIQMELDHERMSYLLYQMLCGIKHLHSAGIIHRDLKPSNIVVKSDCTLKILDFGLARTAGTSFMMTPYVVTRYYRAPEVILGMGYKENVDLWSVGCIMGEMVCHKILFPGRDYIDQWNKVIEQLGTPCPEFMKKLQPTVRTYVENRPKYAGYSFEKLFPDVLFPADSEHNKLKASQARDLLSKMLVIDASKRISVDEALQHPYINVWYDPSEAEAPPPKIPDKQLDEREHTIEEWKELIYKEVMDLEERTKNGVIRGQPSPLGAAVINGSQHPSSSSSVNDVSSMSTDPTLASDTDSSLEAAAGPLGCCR
# Sequence of Mitogen-activated protein kinase 10 (P53779 whole entry): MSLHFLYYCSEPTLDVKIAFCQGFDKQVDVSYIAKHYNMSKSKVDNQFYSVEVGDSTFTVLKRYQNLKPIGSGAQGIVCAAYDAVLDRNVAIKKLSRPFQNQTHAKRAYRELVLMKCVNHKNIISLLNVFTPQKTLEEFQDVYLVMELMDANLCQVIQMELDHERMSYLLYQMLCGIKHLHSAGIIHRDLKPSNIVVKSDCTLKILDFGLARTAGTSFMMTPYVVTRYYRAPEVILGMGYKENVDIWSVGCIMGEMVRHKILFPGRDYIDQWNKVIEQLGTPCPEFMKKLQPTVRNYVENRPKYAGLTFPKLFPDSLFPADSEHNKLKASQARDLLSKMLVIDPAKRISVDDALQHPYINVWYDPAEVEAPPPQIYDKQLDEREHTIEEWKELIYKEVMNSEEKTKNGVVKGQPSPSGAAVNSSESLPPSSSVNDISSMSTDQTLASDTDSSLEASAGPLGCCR
SMILES,remaining at 0.5 h [1] [%],remaining at 0.5 h [2] [%],IC50 [3] [µM],IC50 [4] [µM],IC50 [5] [µM],solubility [6] [µM],remaining at 1 h [7] [%],"Papp A→B at 2 h, 5 µM [8] [×10⁻⁶ cm/s]",remaining at 1 h [9] [%]
c1ccc2cc(-c3ncncc3-c3ccncc3)ccc2c1,0,29,18.1,> 50,4.13,–,–,–,–
Cc1cc(-c2n[nH]c(=S)n2-c2ccc3ccccc3c2)ccn1,–,–,15.3,> 50,14.8,100,–,–,–
Clc1nnn(-c2ccncc2)c1-c1ccc2ccccc2c1,0,5,37.9,> 50,12.6,–,–,–,–
Nc1cc(-c2n[nH]c(=S)n2-c2ccc3ccccc3c2)ccn1,–,–,0.504,24.3,1.03,100,–,–,–
Clc1nnc(-c2ccncc2)n1-c1ccc2ccccc2c1,–,–,> 50,> 50,30.4,78,–,–,–
Cc1nnc(-c2ccncc2)n1-c1ccc2ccccc2c1,–,–,46.2,> 50,18.3,100,–,–,–
c1ccc2cc(-n3nccc3-c3ccncc3)ccc2c1,11,58,4.88,> 50,1.23,–,–,–,–
Cc1cc(-c2n[nH]c(=S)n2-c2cnc3ccccc3c2)ccn1,–,–,> 50,> 50,> 50,100,–,–,–
c1ccc2cc(-c3cnnn3-c3ccncc3)ccc2c1,0,12,18.6,> 50,4.81,–,90,37.9,78
Fc1cnccc1-c1n[nH]c(=S)n1-c1ccc2ccccc2c1,–,–,34.6,> 50,27.4,35,–,–,–
S=c1[nH]nc(-c2ccnc(NC3CCCCC3)c2)n1-c1ccc2ccccc2c1,–,–,0.0665,> 50,0.0522,5,–,–,–
c1ccc2cc(-n3nncc3-c3ccncc3)ccc2c1,–,–,9.14,> 50,2.67,–,–,–,–
c1ccc2cc(-n3cnnc3-c3ccncc3)ccc2c1,76,100,19,> 50,4.48,35,87,30.6,100
S=c1[nH]nc(-c2ccnc(Br)c2)n1-c1ccc2ccccc2c1,–,–,> 50,> 50,> 50,35,–,–,–
